These results are taken from the RNAGym collection of RNA variant scans (doi:10.1126/science.aae0568).

To fix the notation:
B1: tRNA (parent)
chain: GUUCCGUUGGCGUAAUGGUAACGCGUCUCCCUCCUAAGGAGAAGACUGCGGGUUCGAGUCCCGUACGGAACG

Variants at the floor of the assay were thinned out. Where only a bound is given, the exact number is not on record here.

This data set covers variants of B1. In words: yeast fitness relative to wild type (ratio to wild type); higher = fitter; tRNA-Arg(CCU), competitive growth, 37 C, YPD. The procedure, abridged:
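For this measurement, the tRNA-Arg(CCU) gene was varied by chemical synthesis at a 3% per-site mutation rate across 69 sites, and each variant was placed at the native genomic locus in Saccharomyces cerevisiae. The pooled strains went through a 24-hour competition in YPD at 37°C in six parallel replicates, with amplicons from start and end populations read by 100-nucleotide paired-end sequencing. Darwinian fitness relative to wild type followed from the change in each genotype's frequency. Genotypes needed ≥ 100 starting reads, and estimates < 0.5 were set to 0.5.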
Turning to GUUCCGUUGAGGUAAUGGUAACGCGUCUCCCUCCUAAGGAGAAAACUGGGGGUUCGAGUCCCGUUCGGAACG, the yeast fitness was ≤ 0.5.
Then GUUCCGUUGAAGUACUGGUAACGAGUCUCCCUCAUAAGGAGAAGAGUGCGAGUUCGAGUCCCGUACGGAACG, with ≤ 0.5; and GUUCCGUUGACGUAAUGGUAACGCGUCUCCCUCCUUAGGAGAAGACUGCGGGUUCGAGUCCCGUACGGAACG, with 0.596; and GUUCCGUUGACGUAAUGGUAAUGCGUCUCCCUCCUAAGGAGAAGACUGCGGGUUCGAGUCCCGUACGAAACG, with ≤ 0.5.
The value for GUUCCGUUGACGUAAUGGUAUCGCGUCUCCCUCCUAAGGAGAAGACUGCGGGUUCGAGUCCCGUACGGAACG was 0.609; that for GUUCCGUUGACGUAAUGGUAAUGCGUCUCCCUCCUAAGGAGAAGACUGCGGGUUCGAGUCCCGUACGGAUCG was ≤ 0.5.
Then GUUCCGUUGACGUAAUGGUAUCGCGUCUCCCUCCUAAGGAGAUGUCUGCCGGUUCGAGUCCCGUACGGAACG, with ≤ 0.5; and GUUCCGUUGAUGUAAUGGUAACGCGUCUCCCUCCUAAGGAGAAGACUGCGGGUUCGAGUCCCGUACGGAACG, with 0.777; and GUUCCGUUGAGGUAAUGGUAACGCGUCUCCCUCCUAAGGAGAAGACUGCGGGUUCGAGUCCCGUACGGAACG, with 0.565.
For GUUCCGUUGAUGUAAUGGUAACGCGUCUACCUCAUAAGGAGAAAACUGCGGGUUCGAGUCCCGUACGGCACG, the yeast fitness was ≤ 0.5.
For GUUCCGUUGACGUAAUGGUAACGCGUCUCCCUCCUAAGGAGGAGACUGCGGGUUCGAGUCCCGUGCGGAACG, the yeast fitness is ≤ 0.5.
The value for GUUCCGUUGACGUAAUGGUAAUGCGUCUCCCUCCUAAGGAGAAGACUGCGGGUUCCAGUCCCGUACGGAUCG was ≤ 0.5; that for GUUCCGUUGACGUAAUGGUAACGCGUCUCCCUCCUAAGGAGUAGACUGCGGGUUCGAGACCCGUACGGAACG was ≤ 0.5.
In the case of GUUCCGUUGACGUAAUGGUAACGCGUCUCCCUCCUCAGGAGAAGACUGCGGGUUCGAGUCCCGUAUGGAACG, the yeast fitness is ≤ 0.5.
Then GUUCCGUUGACGUAAUGGUAACGCGUCUCCCUCCUAAGGAGAAGACUGCGGGUUCGUGUCCCGUUCGGAACG, with ≤ 0.5; and GUUCCGUUGACGUAAUGGUAAAGCGUCUCCCUCCUAAGGAGAGGACUGCGGGUUAGAGUCCCGUACGGAACG, with ≤ 0.5; and GUUCCGUUGACGUAAUGGUAACGCGUCUCCCUCCUGACGAGAAGACUGCGGGUUCGAGUCCCGUACGGAACG, with ≤ 0.5.
The value for GUUCCGUUGACGUAAUGGUAACGCGUCUCCCUCCUCAGGAGAAGCCUGCGGGUUCGAGUCCCGUACGGAACG was 0.634.
Then GUUCCGUUGACGUAAUGGUAACGCGUCUCCCUCCUCAGGAGAUGACUGCGGGUUCGAGUCCCGUACGGAACG, with 0.573; and GUUCCGUUGACGUAAUGGUAACGCGUCUCCCUCCUAAGGAGAGGACUGCGGCCUCGAGUCCCCUACGGAACG, with ≤ 0.5.
Take GUUCCGUUGACGUAAUGGUAACGCGUCUCCCUCCUAAGGAGUAGACUGCGGGUUCGAGUCCCGUACGGAACG: the yeast fitness worked out at 0.805.
Then GUUCCGUUGACGUAAUGGUAACGCGUCUCCCUCCUGAGGAGAAGACUGCGGGUUCGAGUCCCGUUCGGAACG, with ≤ 0.5; and GUUCCGUUGACGUAAUGGUAAGGCGUUUCCCUCCUAAGGAGAAGACUGCGGGUUCAAGUCCCGUAGGGAACG, with 0.504.
Then GUUCCGUUGACGUAAUGGUAACGCGUCUCCCUCCUCAGGAGAAGCCUGCGGGUUCGAGUCCCGUACGGAUCG, with ≤ 0.5; and GUUCCGUUGACGUAAUGGUAACGCGUCUCCCUCCUAAGGAGAAGACUGCGGGUUCGAGUCCCGUUCGGAACG, with 0.788; and GUUCCGUUGACGUAAUGGUAACGCGUCUCCCUCCUAAGGAGAAGACUGCGGGUUCGAGUCCCGUCCGGAACG, with 0.786.
The value for GUUCCGUUGAUGUAAUGGUAACGAGUCUCCCUCCUAAGGAGAAGACUGCGGGUUGGAGUCCCGUACGGAACG was 0.595.
In the case of GUUCCGUUGACGUAAUGGUAACGCGUCUCCCUCCUAAGGAGAGGACUGCAGGUUCGAGUCCCGUACGGAACG, the yeast fitness was found to be 0.573.
The value for GUUCCGUUGACGUAAUGGUAACGCGUCUCCCUCCUAUGAAGAAGACUGCGGGUUCGUGUCCCGUACGGAACG was ≤ 0.5.
Then GUUCCGUUGACGUAAUGGUAACGCGUCUCCCUCCUAAGGAGAAGACUGCGGGUUCGAGUCCCGUUCGAAACG, with ≤ 0.5.
Then GUUCCGUUGACGUAAUGGUAACGCGUCUCCCUCCUAAGGAGACGACUGCGGGUUCGAGUCCCGUACGGAACG, with 0.811; and GUUCCGUUGACGUAAUGGUAACGCGUCUCCCUCCUAAGGAGAGGACUGCGGGUUCGAGUCCCGUACGGAACG, with 0.65.
As for GUUCCGUUGAGGUAAUGGUAACGCGUCUCCUUCCUACGGAGAAGACUGCGGGUUCGAGUCCCGUACGGAACG, the yeast fitness is ≤ 0.5.
As to GUUCCGUUGACGUAAUGGUAAUGCGUCUCCCUCCUAAGGAGAAGACUGCGGGUUCGAGUCCCGUACGGAACG, the yeast fitness is 0.647.
The value for GUUCCGUUGACGUAAUGGUAACGCGUCUCCCUCCUAAGGAGAAGACUGCGGGUUCGAGUCCCGUACGGUACG was 0.732; that for GUUCCGUUGACGUAAUGGUAACGCGUCUCCCUCCUAAGGAGAAGACUGCGGGUUCGAGUCCCGUACGGGACG was 0.641; that for GUUCCGUUGACGUAAUGGUAACGCGUCUCCCUCCUAAGGAGAAGACUGCGGGUUCGAGUCCCGUACGGCACG was 0.858.
